Holding throughout (format): cell-based
Assay [1] concerns the target T1, KV3.3 (Mus musculus, UniProt Q63959).
T1 sequence (Q63959 1-769): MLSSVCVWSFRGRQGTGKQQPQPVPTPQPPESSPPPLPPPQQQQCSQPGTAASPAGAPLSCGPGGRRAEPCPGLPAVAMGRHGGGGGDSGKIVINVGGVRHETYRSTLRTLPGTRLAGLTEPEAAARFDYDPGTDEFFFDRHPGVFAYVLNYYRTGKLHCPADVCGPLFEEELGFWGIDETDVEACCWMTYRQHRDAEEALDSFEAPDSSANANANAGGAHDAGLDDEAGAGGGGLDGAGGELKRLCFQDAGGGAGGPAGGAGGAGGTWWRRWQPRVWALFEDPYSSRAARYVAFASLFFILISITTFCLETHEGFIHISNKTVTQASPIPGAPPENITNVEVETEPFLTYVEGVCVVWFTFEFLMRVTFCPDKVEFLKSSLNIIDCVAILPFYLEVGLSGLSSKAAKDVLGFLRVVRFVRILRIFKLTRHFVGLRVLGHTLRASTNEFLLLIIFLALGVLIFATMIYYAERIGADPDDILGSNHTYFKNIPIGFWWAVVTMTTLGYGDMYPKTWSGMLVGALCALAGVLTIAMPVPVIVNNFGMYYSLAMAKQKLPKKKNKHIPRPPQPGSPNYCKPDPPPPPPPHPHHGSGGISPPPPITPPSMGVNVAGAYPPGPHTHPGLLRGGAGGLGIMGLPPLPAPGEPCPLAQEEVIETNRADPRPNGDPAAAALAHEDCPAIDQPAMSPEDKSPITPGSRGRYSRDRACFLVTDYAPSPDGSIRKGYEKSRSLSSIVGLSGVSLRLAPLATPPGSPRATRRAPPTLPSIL
The experiment in a line: whole-cell patch-clamp, off-target channel, 10 μM compound. The conditions noted are these: vs 0.1% DMSO. The procedure, abridged: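 KV channels in transiently transfected HEK293T cells, whole-cell. Pipette (mM): 140 KCl, 2.5 MgCl2, 11 EGTA, 10 HEPES, pH 7.4. Bath (mM): 145 NaCl, 2.8 KCl, 2 CaCl2, 1 MgCl2, 10 glucose, 10 HEPES, pH 7.4. 0.1% DMSO bath applied, then 10 μM test compound. DMSO vs compound inhibition ratio compared by unpaired t-test, n = 5.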
(Patch clamp records ionic current or voltage across a cell membrane.)

Assay [2] addresses T2, ASIC3 (Rattus norvegicus, UniProt O35240).
T2 sequence (O35240 1-533): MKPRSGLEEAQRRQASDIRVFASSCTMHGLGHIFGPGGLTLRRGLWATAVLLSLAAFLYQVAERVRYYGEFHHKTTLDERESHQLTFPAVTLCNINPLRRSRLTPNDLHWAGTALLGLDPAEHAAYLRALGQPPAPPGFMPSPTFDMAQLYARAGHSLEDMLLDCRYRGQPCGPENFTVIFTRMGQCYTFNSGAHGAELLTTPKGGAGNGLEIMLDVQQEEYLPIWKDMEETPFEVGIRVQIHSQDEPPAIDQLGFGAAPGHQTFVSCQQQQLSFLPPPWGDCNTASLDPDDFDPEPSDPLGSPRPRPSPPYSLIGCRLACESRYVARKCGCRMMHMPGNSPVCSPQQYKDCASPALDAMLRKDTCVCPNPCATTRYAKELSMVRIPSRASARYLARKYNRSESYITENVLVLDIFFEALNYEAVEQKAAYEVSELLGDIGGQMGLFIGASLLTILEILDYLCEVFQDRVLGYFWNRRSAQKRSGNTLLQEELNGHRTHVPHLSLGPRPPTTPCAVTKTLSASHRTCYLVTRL
The experiment in a line: whole-cell patch-clamp, off-target channel, 10 μM compound. The conditions noted are these: vs 0.1% DMSO. The essentials:
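ASIC channels in transfected HEK293T cells, whole-cell. Pipette (mM): 140 CsF, 11 EGTA, 1 CaCl2, 2 TEA-Cl, 4 MgCl2, 10 HEPES, pH 7.3. NaCl-based bath with 20 mM HEPES (pH 7.4) or 20 mM MES (pH 5.5). 0.1% DMSO bath applied before 10 μM test compound. Inhibition ratios compared by unpaired t-test, n = 5.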

For assay [3], the target named is NaV1.2 (Rattus norvegicus, UniProt P04775). The experiment in a line: whole-cell patch-clamp, off-target channel, 10 μM compound. The conditions noted are these: vs 0.1% DMSO. The procedure, abridged:
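NaV channels, transiently transfected HEK293T cells, whole-cell, 16–24 h after seeding. Pipette (mM): 140 CsF, 1 EGTA, 10 NaCl, 10 HEPES, pH 7.4. Bath (mM): 140 NaCl, 5 KCl, 2 CaCl2, 1 MgCl2, 10 glucose, 10 HEPES, pH 7.4. Bath with 0.1% DMSO applied before 10 μM test compound. Inhibition ratios compared by unpaired t-test, n = 5.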

Assay [4] deals with T3, mouse Otop1 (mOtop1) channels (Mus musculus, UniProt Q80VM9).
T3 sequence (Q80VM9 1-600): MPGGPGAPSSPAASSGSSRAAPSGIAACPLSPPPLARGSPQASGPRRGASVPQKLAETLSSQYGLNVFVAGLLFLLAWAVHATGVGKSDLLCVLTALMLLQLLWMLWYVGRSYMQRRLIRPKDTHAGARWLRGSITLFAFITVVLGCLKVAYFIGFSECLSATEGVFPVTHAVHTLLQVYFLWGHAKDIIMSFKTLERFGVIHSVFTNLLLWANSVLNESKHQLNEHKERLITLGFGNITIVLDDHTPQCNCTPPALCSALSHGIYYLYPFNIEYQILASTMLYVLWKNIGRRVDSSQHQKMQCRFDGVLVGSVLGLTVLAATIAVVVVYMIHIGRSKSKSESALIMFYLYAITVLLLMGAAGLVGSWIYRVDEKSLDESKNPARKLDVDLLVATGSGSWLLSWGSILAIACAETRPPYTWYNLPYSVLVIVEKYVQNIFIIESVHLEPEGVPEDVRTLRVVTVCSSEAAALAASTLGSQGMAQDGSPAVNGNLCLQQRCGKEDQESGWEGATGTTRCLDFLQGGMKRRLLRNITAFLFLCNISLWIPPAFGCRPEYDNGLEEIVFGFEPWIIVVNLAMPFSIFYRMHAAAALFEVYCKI
Kind of assay: whole-cell patch-clamp, "on-current" analysis of acid/alkali-evoked currents.

[5] abbreviates: EC50s, enhancing acid-evoked Otop1 currents, summary statement.
[6] abbreviates: apparent EC50, potentiation of mOtop1 currents, pH 5.5, on-current analysis, n = 5.

Entries after “also recorded” stand apart in the source; their conditions may differ.

Results on three compounds are retold here after paper PMC11865470 (Communications Biology, 2025).

Sequence of NaV1.2 (P04775 whole entry): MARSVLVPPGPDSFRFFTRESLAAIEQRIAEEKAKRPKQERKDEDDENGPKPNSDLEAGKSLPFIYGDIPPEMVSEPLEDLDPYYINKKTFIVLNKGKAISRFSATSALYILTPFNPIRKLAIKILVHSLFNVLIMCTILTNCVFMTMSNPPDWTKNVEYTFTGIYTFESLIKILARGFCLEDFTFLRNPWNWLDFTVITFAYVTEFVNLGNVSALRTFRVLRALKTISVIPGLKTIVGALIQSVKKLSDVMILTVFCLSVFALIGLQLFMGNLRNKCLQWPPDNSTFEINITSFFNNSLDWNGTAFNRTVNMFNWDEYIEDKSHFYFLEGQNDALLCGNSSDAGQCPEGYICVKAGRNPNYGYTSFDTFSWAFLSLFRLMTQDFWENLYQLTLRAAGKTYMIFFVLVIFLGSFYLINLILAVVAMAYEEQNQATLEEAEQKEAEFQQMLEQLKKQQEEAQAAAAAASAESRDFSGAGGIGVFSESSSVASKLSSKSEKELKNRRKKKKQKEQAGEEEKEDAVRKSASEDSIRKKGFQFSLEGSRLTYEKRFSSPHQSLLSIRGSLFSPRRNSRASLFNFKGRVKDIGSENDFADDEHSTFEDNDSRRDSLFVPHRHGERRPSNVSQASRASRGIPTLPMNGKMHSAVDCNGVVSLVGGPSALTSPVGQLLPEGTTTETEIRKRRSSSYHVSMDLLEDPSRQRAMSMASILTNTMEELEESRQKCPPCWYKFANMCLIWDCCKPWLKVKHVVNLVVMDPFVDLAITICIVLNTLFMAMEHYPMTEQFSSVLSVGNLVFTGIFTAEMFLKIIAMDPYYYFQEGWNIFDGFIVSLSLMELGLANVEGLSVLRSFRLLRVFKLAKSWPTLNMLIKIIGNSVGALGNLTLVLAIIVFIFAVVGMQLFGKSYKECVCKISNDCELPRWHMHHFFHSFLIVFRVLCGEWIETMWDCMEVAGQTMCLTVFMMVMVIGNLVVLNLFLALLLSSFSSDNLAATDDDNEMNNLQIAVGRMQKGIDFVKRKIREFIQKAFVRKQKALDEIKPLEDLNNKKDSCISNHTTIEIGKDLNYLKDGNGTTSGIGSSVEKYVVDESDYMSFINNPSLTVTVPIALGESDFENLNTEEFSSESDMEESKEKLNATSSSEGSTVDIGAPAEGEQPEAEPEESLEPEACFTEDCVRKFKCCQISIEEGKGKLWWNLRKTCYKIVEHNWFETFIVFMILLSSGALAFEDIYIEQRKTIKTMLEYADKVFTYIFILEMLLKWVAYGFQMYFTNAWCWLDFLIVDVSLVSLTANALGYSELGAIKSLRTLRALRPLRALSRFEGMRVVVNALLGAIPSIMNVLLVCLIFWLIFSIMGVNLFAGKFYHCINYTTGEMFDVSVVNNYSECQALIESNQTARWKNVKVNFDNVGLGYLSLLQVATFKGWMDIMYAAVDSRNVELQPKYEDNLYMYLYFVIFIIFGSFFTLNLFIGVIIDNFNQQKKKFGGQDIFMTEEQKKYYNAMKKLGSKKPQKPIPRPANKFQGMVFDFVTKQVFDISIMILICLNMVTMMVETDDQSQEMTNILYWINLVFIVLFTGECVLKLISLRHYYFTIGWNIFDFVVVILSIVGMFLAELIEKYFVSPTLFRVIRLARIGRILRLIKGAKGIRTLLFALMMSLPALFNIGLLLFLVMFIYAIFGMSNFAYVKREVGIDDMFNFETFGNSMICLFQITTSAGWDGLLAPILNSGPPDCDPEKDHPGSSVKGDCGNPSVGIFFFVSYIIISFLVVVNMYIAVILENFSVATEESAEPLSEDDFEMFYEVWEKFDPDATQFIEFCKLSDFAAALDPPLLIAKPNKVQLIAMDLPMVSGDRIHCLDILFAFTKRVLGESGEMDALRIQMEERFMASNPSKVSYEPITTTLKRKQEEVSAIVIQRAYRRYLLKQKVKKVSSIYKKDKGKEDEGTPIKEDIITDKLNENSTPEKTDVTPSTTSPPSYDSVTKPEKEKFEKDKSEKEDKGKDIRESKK

For `CC(C)c1noc2ncc(C(=O)c3ccccc3O)cc12` [HIMOP, (2-hydroxyphenyl)-(3-propan-2-yl-5-isoxazolo[5,4-b]pyridinyl)methanone], the “sensitivity of channel to compound” value in assay [1], in assay [2] and in assay [3] was “completely resistant” throughout. In addition, the “direct activation of the Otop1 channel” value in assay [4] is recorded as “without directly activating”. Further, the “effect on pH 3.5-activated mOtop1 currents” value in assay [4] (10 μM) is on record as “did not potentiate”. Further, the “effect on pH 5.5-activated mOtop1 currents” value in assay [4] (10 μM, pH 5.5) was “robust potentiation effects; also recorded: markedly potentiated; also recorded: potent potentiation effects”. The concentration for a half-maximal effect (EC50) is approximately 10 µM in assay [4] (setting [5]) and 16.8 ± 6.5 µM in assay [4] (setting [6]).
For the compound `Cc1ccc(C(=O)Nc2ccc3ccccc3c2)o1` [MFaN, 5-methyl-N-2-naphthyl-2-furamide], the “sensitivity of channel to compound” value in assay [1], in assay [2] and in assay [3] was “completely resistant” throughout. Further, the “direct activation of the Otop1 channel” value in assay [4] is “without directly activating”. In addition, the “effect on mOtop1 activity at alkaline or neutral pH” value in assay [4] (10 μM, alkaline and neutral pH) is listed as “did not affect”. Besides, in assay [4] (10 μM, compared to the pH 3.5 group, Fig 1E), the “effect on pH 4.5-6.0 acid-activated mOtop1 currents” value is listed as “potently potentiated”. Also, the “effect on pH 3.5-activated mOtop1 currents” value in assay [4] (10 μM) is reported as “no detectable effect”. For the same compound, the “effect on pH 5.5-activated mOtop1 currents” value in assay [4] (10 μM, pH 5.5) was “robust potentiation effects; also recorded: potent potentiation effects”. For the same compound, the EC50 in assay [4] (EC50, potentiation of mOtop1 currents, pH 6.0, on-current analysis, n = 5) is 8.9 ± 4.7 µM; in assay [4] (setting [5]), approximately 10 µM; in assay [4] (setting [6]) it was 10.3 ± 2.6 µM.
`Cc1cc(NC(=O)c2ccc(Br)o2)ccc1NC(=O)c1ccco1` [B2FAMP, 5-Bromo-N-[4-(2-furoylamino)-3-methylphenyl]-2-furamide]: the “sensitivity of channel to compound” value in assay [1], in assay [2] and in assay [3] was “completely resistant” in each case. Moreover, the “direct activation of the Otop1 channel” value in assay [4] is “without directly activating”. Besides, the “effect on pH 3.5-activated mOtop1 currents” value in assay [4] (10 μM) is “did not potentiate”. Moreover, the “effect on pH 5.5-activated mOtop1 currents” value in assay [4] (10 μM, pH 5.5) is recorded as “robust potentiation effects; also recorded: markedly potentiated; also recorded: potent potentiation effects”. Moreover, the EC50 in assay [4] (setting [5]) was approximately 10 µM; in assay [4] (setting [6]), 12.2 ± 3.4 µM.

In general, EC50 refers to the midpoint of the concentration-response curve.
